{"data": "Published values from different studies", "read-out": "cell growth or viability", "note": "Protocols differ between the studies behind these lines."}
{"Compound": "CC(=O)OC[C@@]1(C)[C@H]2CC[C@@H]3CN(C(C)C)[C@@H](C4=CCOC4=O)C[C@H]3[C@]2(C)CC[C@H]1OC(C)=O", "cell line": "MRC5", "technique": "ATP luminescence", "tested at": "25 µM", "time": "72 h", "quantity": "cell death", "value": "-2.1%"}
{"Compound": "COc1cc(OC)c2c(=O)cc(-c3ccccc3)oc2c1-c1c(OC)cc(OC)c2c(=O)cc(-c3ccccc3)oc12", "cell line": "HS27", "technique": "MTT", "time": "24 h", "quantity": "CC50", "value": "> 200 µM"}
{"Compound": "COc1cccc2c1C(=O)c1c(O)c3c(c(O)c1C2=O)C[C@@](O)(C(=O)CO)C[C@@H]3O[C@H]1C[C@H](N)[C@H](O)[C@H](C)O1", "cell line": "MDA-MB-231", "technique": "MTT", "tested at": "25 µM", "time": "48 h", "quantity": "viability", "value": "33.8%"}
{"Compound": "COc1cc(C)cc2oc(-c3ccccc3)cc(=O)c12", "cell line": "HS27", "technique": "MTT", "time": "24 h", "quantity": "CC50", "value": "> 200 µM"}
{"Compound": "Cc1cn([C@@H]2C[C@H](O)[C@@H](CNC(=O)Nc3ccc(-c4ccccc4)cc3)O2)c(=O)[nH]c1=O", "cell line": "MRC5", "quantity": "CC50", "value": "> 50 µM"}
{"Compound": "COc1cc(OC)c2c(=O)cc(-c3ccc(C(F)(F)F)cc3)oc2c1", "cell line": "HS27", "technique": "MTT", "time": "24 h", "quantity": "CC50", "value": "> 200 µM"}
{"Compound": "CC1(C)OC[C@@]2(C)[C@H]3CC[C@@H]4CN(Cc5ccccc5C5CC5)[C@@H](C5=CCOC5=O)C[C@H]4[C@]3(C)CC[C@H]2O1", "cell line": "MRC5", "technique": "ATP luminescence", "tested at": "25 µM", "time": "72 h", "quantity": "cell death", "value": "16.7%"}
{"Compound": "COc1cc(C)cc2oc(-c3ccc(Br)cc3)cc(=O)c12", "cell line": "HS27", "technique": "MTT", "time": "24 h", "quantity": "CC50", "value": "> 200 µM"}
{"Compound": "CC1(C)OC[C@@]2(C)[C@H]3CC[C@@H]4CN(Cc5cccs5)[C@@H](C5=CCOC5=O)C[C@H]4[C@]3(C)CC[C@H]2O1", "cell line": "MRC5", "technique": "ATP luminescence", "tested at": "25 µM", "time": "72 h", "quantity": "cell death", "value": "-0.9%"}
{"Compound": "COc1ccc(S(=O)(=O)ON=C2C=C(C)C(=O)C(C)=C2)cc1", "cell line": "MDA-MB-231", "quantity": "CC50", "value": "1.03 µM"}
{"Compound": "CC(C)(C)CC(C)(C)Nc1c(-c2cccc(C#N)c2)nc2ncccn12", "cell line": "MDA-MB-231", "technique": "MTT", "tested at": "25 µM", "time": "48 h", "quantity": "viability", "value": "75.8%"}
{"Compound": "CC1(C)OC[C@@]2(C)[C@H]3CC[C@@H]4CN(Cc5ccc(C(F)(F)F)cc5)[C@@H](C5=CCOC5=O)C[C@H]4[C@]3(C)CC[C@H]2O1", "cell line": "MRC5", "technique": "ATP luminescence", "tested at": "25 µM", "time": "72 h", "quantity": "cell death", "value": "7.1%"}
